Reference: ChEMBL document CHEMBL1212703, “Identification of RIP1 kinase as a specific cellular target of necrostatins” (Nat Chem Biol, 2008)
Numbering of substitutions follows the chain as printed. The source made the active and inactive calls. The rule behind the calls is not given here. Peptide text beside a SMILES is read from it. * marks the point of attachment. Cbz = O=C(OCc1ccccc1)*; CH2F = FC*

What was measured:
Jurkat [1] = test: Inhibition of cellular necroptosis in TNFalpha treated […] human Jurkat cells expressing RIP1 S161E mutant at 30 uM; format: functional, cell-based
[2] = system: T1, Receptor-interacting serine/threonine-protein kinase 1 (Homo sapiens), Q13546 [K45M]; test: Inhibition of human RIP1 K45M mutant autophosphorylation expressed in FADD deficient human Jurkat cells at 10 to 30 uM; format: cell-based
T1 sequence (whole entry): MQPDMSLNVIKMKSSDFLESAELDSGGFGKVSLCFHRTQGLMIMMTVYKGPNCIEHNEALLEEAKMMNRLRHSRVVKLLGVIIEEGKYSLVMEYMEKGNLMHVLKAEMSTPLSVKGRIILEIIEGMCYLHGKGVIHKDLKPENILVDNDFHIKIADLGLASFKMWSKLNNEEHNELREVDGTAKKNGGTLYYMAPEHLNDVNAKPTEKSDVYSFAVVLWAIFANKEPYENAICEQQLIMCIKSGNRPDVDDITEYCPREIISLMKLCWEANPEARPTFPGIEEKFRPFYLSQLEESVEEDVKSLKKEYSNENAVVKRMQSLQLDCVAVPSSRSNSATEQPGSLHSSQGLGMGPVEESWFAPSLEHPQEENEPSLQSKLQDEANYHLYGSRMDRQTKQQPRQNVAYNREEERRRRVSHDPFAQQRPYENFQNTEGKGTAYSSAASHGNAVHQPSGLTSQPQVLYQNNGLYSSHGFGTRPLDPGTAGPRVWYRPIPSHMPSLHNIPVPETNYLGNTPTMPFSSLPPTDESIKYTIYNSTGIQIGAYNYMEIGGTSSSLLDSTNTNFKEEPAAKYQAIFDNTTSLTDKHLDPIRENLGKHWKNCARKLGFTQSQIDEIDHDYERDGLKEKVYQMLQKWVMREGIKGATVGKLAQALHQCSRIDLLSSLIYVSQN

[3] = target: T2, Heat shock protein HSP90 (Homo sapiens) (UniProt P07900+P08238); test: Inhibition of to HSP90 in FADD deficient human Jurkat cells assessed as RIP protein degradation at 30 uM by Western blot; format: cell-based
Outline: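 FADD-deficient Jurkat cells exposed to 30 µM compound for 16 hr; RIP1 levels then assessed by western blot against anti-RIP1, with tubulin as loading control.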

[4] = system: T3, Receptor-interacting serine/threonine-protein kinase 1 (Homo sapiens), Q13546 [S161E]; test: Inhibition of human RIP1 S161E mutant autophosphorylation expressed in HEK293T cells at 10 to 30 uM; format: cell-based; conditions: HEK-293T
T3 sequence (whole entry): T1 sequence (whole entry) with M45K, S161E

Jurkat [5] = test: Inhibition of TNF-alpha-induced NF-kappaB activation expressed in FADD deficient human Jurkat cells at 30 uM by luciferase reporter gene assay; format: cell-based
Outline: (§1)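 FADD-deficient Jurkat cells carrying a lentiviral NF-kB luciferase reporter, 2*10^4 cells/well, stimulated with 10 ng ml-1 human TNFα for 4 h with 30 µM compound. Luminescence read by Bright-Glo. Values given as fold luciferase increase over unstimulated cells; s.d. shown.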

HEK-293T [6] = test: Inhibition of TNF-alpha-induced NF-kappaB activation expressed in HEK293T cells at 30 uM by luciferase reporter gene assay; format: cell-based
Outline: (§2)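 293T cells, 1.2*10^6/well, cotransfected with pNFkB-Luc and pRSV-β-galactosidase control; 48 h later stimulated with 10 ng ml-1 human TNFα for 4 h with 30 µM compound. Luciferase (Bright-Glo) normalized to β-gal activity (ONPG, 30 °C, A420). Results expressed as fold over unstimulated cells; s.d. shown.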

[7] = system: T1, Receptor-interacting serine/threonine-protein kinase 1 (Homo sapiens), Q13546 [K45M]; test: Inhibition of human RIP1 K45M mutant autophosphorylation expressed in Sf9 cells
Jurkat [8] = test: Inhibition of cellular necroptosis in TNFalpha treated FADD deficient human Jurkat cells; format: functional, cell-based
[9] = target: T2, Heat shock protein HSP90 (Homo sapiens); test: Inhibition of FITC-geldanamycin binding to HSP90 in human Jurkat cell lysates at 30 uM by fluorimetric assay; format: cell-free
[10] = system: T1, Receptor-interacting serine/threonine-protein kinase 1 (Homo sapiens), Q13546 [K45M]; test: Inhibition of human RIP1 K45M mutant autophosphorylation expressed in HEK293T cells; format: cell-based; conditions: HEK-293T
Jurkat [11] = test: Inhibition of cellular necroptosis in TNFalpha treated FADD and RIP1 deficient human Jurkat cells at 30 uM; format: functional, cell-based
[12] = system: T1, Receptor-interacting serine/threonine-protein kinase 1 (Homo sapiens), Q13546 [K45M]; test: Inhibition of human RIP1 K45M mutant autophosphorylation expressed in Sf9 cells at 10 to 30 uM
Jurkat [13] = test: Inhibition of TNF-alpha-induced NF-kappaB activation expressed in FADD deficient human Jurkat cells by luciferase reporter gene assay; format: cell-based; outline: as §1
HEK-293T [14] = test: Inhibition of TNF-alpha-induced NF-kappaB activation expressed in HEK293T cells by luciferase reporter gene assay; format: cell-based; outline: as §2
[15] = target: Receptor-interacting serine/threonine-protein kinase 2 (Homo sapiens) (UniProt O43353); test: Inhibition of human RIP2 autophosphorylation expressed in HEK293T cells; format: cell-based; conditions: HEK-293T
Sequence of Receptor-interacting serine/threonine-protein kinase 2 (Homo sapiens) (O43353 whole entry): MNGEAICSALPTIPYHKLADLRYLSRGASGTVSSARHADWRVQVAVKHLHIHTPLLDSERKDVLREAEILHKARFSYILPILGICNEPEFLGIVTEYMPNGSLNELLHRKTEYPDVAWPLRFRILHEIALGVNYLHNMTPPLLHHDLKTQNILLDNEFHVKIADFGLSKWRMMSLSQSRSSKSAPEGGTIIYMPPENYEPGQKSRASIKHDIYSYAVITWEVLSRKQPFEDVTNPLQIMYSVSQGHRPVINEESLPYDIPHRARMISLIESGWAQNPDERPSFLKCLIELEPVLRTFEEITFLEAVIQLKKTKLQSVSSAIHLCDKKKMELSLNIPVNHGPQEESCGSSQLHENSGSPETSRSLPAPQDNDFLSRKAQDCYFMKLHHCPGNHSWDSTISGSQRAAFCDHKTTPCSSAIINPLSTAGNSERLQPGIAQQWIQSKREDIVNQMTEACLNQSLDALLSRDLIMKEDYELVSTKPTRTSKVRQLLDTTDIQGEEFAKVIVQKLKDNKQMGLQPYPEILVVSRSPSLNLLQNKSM
Outline: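 Myc-tagged RIP2 was transiently expressed in 293T cells, immunoprecipitated with anti-Myc antibody (clone 9E10), and used in an in vitro autophosphorylation kinase reaction with compound at the indicated concentrations, with DMSO as the vehicle.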

[16] = target: T4, Receptor-interacting serine/threonine-protein kinase 1 (Homo sapiens) (UniProt Q13546); test: (§3) Inhibition of endogenous RIP1 autophosphorylation in human Jurkat cells; format: cell-based
T4 sequence (whole entry): T1 sequence (whole entry) with M45K
Outline: (§4)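 RIP1 immunoprecipitated from Jurkat cells and autophosphorylated in vitro across a titration of compound. Autophosphorylation quantified by phosphorimager; EC50 derived by nonlinear regression curve fitting. An aliquot of each reaction was blotted for RIP1 to check protein input.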

[17] = system: T3, Receptor-interacting serine/threonine-protein kinase 1 (Homo sapiens), Q13546 [S161E]; conditions: HEK-293T, 100 uM
[18] = target: Receptor-interacting serine/threonine-protein kinase 3 (Homo sapiens) (UniProt Q9Y572); test: Inhibition of human RIP3 autophosphorylation expressed in HEK293T cells; format: cell-based; conditions: HEK-293T
Sequence of Receptor-interacting serine/threonine-protein kinase 3 (Homo sapiens) (Q9Y572 whole entry, looked up): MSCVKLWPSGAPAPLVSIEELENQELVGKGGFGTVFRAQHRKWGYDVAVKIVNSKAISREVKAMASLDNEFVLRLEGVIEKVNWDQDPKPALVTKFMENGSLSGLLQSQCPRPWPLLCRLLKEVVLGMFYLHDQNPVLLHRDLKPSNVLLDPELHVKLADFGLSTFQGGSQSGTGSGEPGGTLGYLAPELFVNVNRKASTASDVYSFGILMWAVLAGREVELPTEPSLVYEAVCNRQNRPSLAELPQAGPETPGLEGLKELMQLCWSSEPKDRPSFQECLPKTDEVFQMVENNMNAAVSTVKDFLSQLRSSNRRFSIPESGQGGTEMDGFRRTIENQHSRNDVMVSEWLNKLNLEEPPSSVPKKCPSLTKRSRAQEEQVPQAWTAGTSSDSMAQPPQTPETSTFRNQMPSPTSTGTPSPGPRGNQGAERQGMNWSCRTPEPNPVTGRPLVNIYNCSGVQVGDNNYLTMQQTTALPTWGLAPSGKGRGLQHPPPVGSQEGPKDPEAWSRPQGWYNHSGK

[19] = target: T5, Receptor-interacting serine/threonine-protein kinase 1 (Homo sapiens, UniProt Q13546); test: as §3; format: cell-based; outline: as §4
T5 sequence (Q13546 whole entry): T1 sequence (whole entry) with M45K

Jurkat [20] = test: Inhibition of cellular necroptosis in TNFalpha treated […] human Jurkat cells expressing RIP1 F162E mutant at 30 uM; format: functional, cell-based

## COc1ccc([C@H]2[C@H]3CCc4ccccc4C3=NN2C(C)=O)cc1
Jurkat [1]
  inhibition: Active
[2]
  inhibition: Active
[3]
  inhibition: inactive
[4]
  inhibition: Active
Jurkat [5]
  inhibition: inactive
HEK-293T [6]
  inhibition: inactive
[7]
  inhibition: Active
Jurkat [8]
  EC50: 0.29 µM
[9]
  inhibition: inactive
[10]
  inhibition: Active

## C[C@@H]1C[C@@H]([C@H](O)CC2CC(=O)NC(=O)C2)C(=O)[C@@H](C)C1
Jurkat [11]
  inhibition: inactive

## N#CCSc1nc2sc3c(c2c(=O)n1-c1ccccc1)CCCC3
Jurkat [8]
  EC50: > 100 µM
[10]
  inhibition: inactive

## CN1CC(Cc2c[nH]c3c(Cl)cccc23)NC1=O (stereo not drawn)
Jurkat [8]
  EC50: > 100 µM

## COc1ccc([C@H]2[C@H]3CCc4c(OC)cccc4C3=NN2C(C)=O)cc1
Jurkat [8]
  EC50: > 100 µM
[10]
  inhibition: inactive

## CN1C(=O)NC(Cc2c[nH]c3ccccc23)C1=O (stereo not drawn)
[10]
  inhibition: Active

## COC(=O)C[C@H](NC(=O)[C@H](C)NC(=O)[C@@H](NC(=O)OCc1ccccc1)C(C)C)C(=O)CF (Cbz-Val-Ala-Asp(OMe)-CH2F)
Jurkat [11]
  inhibition: inactive

## CN1C(=O)C(Cc2cn(C)c3ccccc23)NC1=S (stereo not drawn)
Jurkat [8]
  EC50: 33 µM
[10]
  inhibition: inactive

## CN1C(=O)C(Cc2c[nH]c3ccccc23)N(C)C1=S (stereo not drawn)
Jurkat [8]
  EC50: 78 µM
[10]
  inhibition: inactive

## COC1=C2C[C@@H](C)C[C@H](OC)[C@H](O)[C@@H](C)/C=C(\C)[C@H](OC(N)=O)[C@@H](OC)/C=C\C=C(/C)C(=O)NC(=CC1=O)C2=O
[12]
  inhibition: inactive
[2]
  inhibition: inactive
Jurkat [13]
  inhibition: Active
HEK-293T [14]
  inhibition: Active

## CN1C(=O)C(Cc2c[nH]c3c(Cl)cccc23)NC1=S (stereo not drawn)
[10]
  inhibition: Active

## COc1ccc(-n2c(SCC#N)nc3sc4c(c3c2=O)CCCC4)cc1
[2]
  inhibition: Active
[3]
  inhibition: inactive
Jurkat [5]
  inhibition: inactive
HEK-293T [6]
  inhibition: inactive
[7]
  inhibition: inactive
[9]
  inhibition: inactive
[10]
  inhibition: Active

## O=[N+]([O-])c1ccc(-c2nc(-c3ccc(F)cc3)c(-c3ccncc3)[nH]2)cc1
[15]
  inhibition: Active

## O=C1NC(=S)NC1Cc1c[nH]c2ccccc12 (stereo not drawn)
[7]
  inhibition: inactive
[16]
  inhibition: inactive
Jurkat [8]
  EC50: > 100 µM
[10]
  inhibition: inactive

## CN1C(=O)C(Cc2c[nH]c3ccccc23)NC1=S (stereo not drawn) [NECROSTATIN]
Jurkat [1]
  inhibition: inactive
[17]
  inhibition: inactive
[3]
  inhibition: inactive
[18]
  inhibition: inactive
Jurkat [5]
  inhibition: inactive
HEK-293T [6]
  inhibition: inactive
[7]
  inhibition: Active
[19]
  EC50: 0.182 µM
[9]
  inhibition: inactive
[10]
  inhibition: Dose-dependent effect
[15]
  inhibition: inactive
Jurkat [20]
  inhibition: inactive

## CN1C(=O)C(C)(Cc2c[nH]c3ccccc23)NC1=S (stereo not drawn)
Jurkat [8]
  EC50: > 100 µM
[10]
  inhibition: inactive
